From ChEMBL document CHEMBL1141109, “Synthesis of an estrogen receptor beta-selective radioligand: 5-[18F]fluoro-(2R,3S)-2,3-bis(4-hydroxyphenyl)pentanenitrile and comparison of in vivo distribution with 16alpha-[18F]fluoro-17beta-estradiol” (J Med Chem, 2005)
One block for each compound: values may come before it.

Assays:
[1] = Biodistribution of [18F]FES in alpha estrogen receptor knock out mouse uterus after 30 min; (n=3); assay type: ADME, organism-based; conditions: in vivo, 0.5 h
[2] = Biodistribution of [18F]FES in alpha estrogen receptor knock out mouse lung after 30 min; (n=3); assay type: ADME, organism-based; conditions: in vivo, 0.5 h
How it was run: (§1)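 Female αERKO mice were rested 48 h after shipping and fed estrogen-free chow. They were staged by daily vaginal smears and studied in diestrus. Each received 13 µCi [18F]FES in 100 µL 10% ethanol/saline and was sacrificed at 30 min, 1 h or 2 h (n = 3 per time). Tissue uptake is given as %ID/g ± SD.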

[3] = Biodistribution of [18F]FES in alpha estrogen receptor knock out mouse ovaries after 1 h; (n=3); assay type: ADME, organism-based, Female gonad; conditions: in vivo; how it was run: as §1
[4] = Biodistribution of [18F]FES in beta estrogen receptor knock out mouse brain after 2 h; (n=3); assay type: ADME, organism-based; conditions: in vivo
[5] = Biodistribution of [18F]FES in beta estrogen receptor knock out mouse fat after 30 min; (n=3); assay type: ADME, organism-based, Adipose tissue; conditions: in vivo, 0.5 h
[6] = Biodistribution of [18F]FES in beta estrogen receptor knock out mouse kidney after 1 h; (n=3); assay type: ADME, organism-based; conditions: in vivo
[7] = Biodistribution of [18F]FES in beta estrogen receptor knock out mouse muscle after 1 h; (n=3); assay type: ADME, organism-based, Muscle tissue; conditions: in vivo
[8] = Biodistribution of [18F]-FES in beta estrogen receptor knock out mouse thymus after 1 h; (n=3); assay type: ADME, organism-based; conditions: in vivo
How it was run: (§2)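 Female βERKO mice in estrus were used because repeated swabbing had induced pseudopregnancy. They were fed estrogen-free chow. Each received 13 µCi [18F]FES in 100 µL 10% ethanol/saline and was sacrificed at 30 min, 1 h or 2 h (n = 3 each). Tissue uptake is given as %ID/g ± SD.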

[9] = Biodistribution of [18F]FES in beta estrogen receptor knock out mouse bone after 2 h; (n=3); assay type: ADME, organism-based, Bone element; conditions: in vivo
[10] = Biodistribution of [18F]-FES in beta estrogen receptor knock out mouse lung after 2 h; (n=3); assay type: ADME, organism-based; conditions: in vivo; how it was run: as §2
[11] = Biodistribution of [18F]FES in alpha estrogen receptor knock out mouse thymus after 2 h; (n=3); assay type: ADME, organism-based; conditions: in vivo
[12] = Biodistribution of [18F]FES in beta estrogen receptor knock out mouse ovaries after 2 h; (n=3); assay type: ADME, organism-based, Female gonad; conditions: in vivo
[13] = Biodistribution of [18F]FES in beta estrogen receptor knock out mouse liver after 30 min; (n=3); assay type: ADME, organism-based; conditions: in vivo, 0.5 h
[14] = Biodistribution of [18F]FEDPN in alpha estrogen receptor knock out mouse heart after 30 min; (n=3); assay type: ADME, organism-based; conditions: in vivo, 0.5 h
How it was run: (§3)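 ERKO female mice (αERKO or βERKO), rested 48 h after shipping, placed on estrogen-free chow, and staged by daily vaginal smears. Injected in a nonestrous stage with 11 µCi [18F]FEDPN in 130 µL of 10% ethanol/saline. Killed at 30 min, 1 h or 2 h. Organs counted and reported as %ID/g ± SD, three animals per point.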

[15] = Biodistribution of [18F]FEDPN in beta estrogen receptor knock out mouse kidney after 30 min; (n=3); assay type: ADME, organism-based; conditions: in vivo, 0.5 h
How it was run: (§4)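 αERKO and βERKO mice, staged by daily vaginal smears and kept on estrogen-free chow, were studied in a nonestrous stage. Each mouse received 11 μCi of tracer in 130 μL of 10% ethanol/saline. Mice were killed at 30 min, 1 h or 2 h (n = 3 each). Organs were removed, blotted, weighed and gamma-counted against an injectate standard. Uptake is given as %ID/g ± SD.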

[16] = Biodistribution of [18F]FEDPN in alpha estrogen receptor knock out mouse spleen after 30 min; (n=3); assay type: ADME, organism-based; conditions: in vivo, 0.5 h; how it was run: as §4
[17] = Biodistribution of [18F]FEDPN in beta estrogen receptor knock out mouse ovaries after 30 min; (n=3); assay type: ADME, organism-based, Female gonad; conditions: in vivo, 0.5 h; how it was run: as §4
[18] = Biodistribution of [18F]FEDPN in rat ovaries after 2 h when given in tail vein; (n=5); assay type: ADME, organism-based, Female gonad; conditions: in vivo, iv
How it was run: (§5)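 Immature female Sprague–Dawley rats (<25 days old) under isoflurane/O2 got 20 µCi tracer in 150 µL 20% ethanol/saline by tail vein. […] Rats were killed at 30 min, 1 h or 2 h. Organs were blotted, weighed and gamma-counted against an injectate standard. Data are %ID/g ± SD, five rats per point.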

[19] = Biodistribution of [18F]FEDPN in beta estrogen receptor knock out mouse fat after 1 h; (n=3); assay type: ADME, organism-based, Adipose tissue; conditions: in vivo; how it was run: as §4
[20] = Biodistribution of [18F]FEDPN in beta estrogen receptor knock out mouse spleen after 2 h; (n=3); assay type: ADME, organism-based; conditions: in vivo; how it was run: as §4
[21] = Biodistribution of [18F]FEDPN in beta estrogen receptor knock out mouse bone after 2 h; (n=3); assay type: ADME, organism-based, Bone element; conditions: in vivo; how it was run: as §4
[22] = Biodistribution of [18F]FEDPN in beta estrogen receptor knock out mouse lung after 2 h; (n=3); assay type: ADME, organism-based; conditions: in vivo; how it was run: as §4
[23] = Biodistribution of [18F]FEDPN in alpha estrogen receptor knock out mouse bone after 2 h; (n=3); assay type: ADME, organism-based, Bone element; conditions: in vivo; how it was run: as §3
[24] = Biodistribution of [18F]FEDPN in alpha estrogen receptor knock out mouse lung after 2 h; (n=3); assay type: ADME, organism-based; conditions: in vivo; how it was run: as §4
[25] = Biodistribution of [18F]FEDPN in beta estrogen receptor knock out mouse blood after 2 h; (n=3); assay type: ADME, organism-based; conditions: in vivo; how it was run: as §4
[26] = Biodistribution of [18F]-FEDPN in rat blood after 1 hr when given in tail vein; (n=5); assay type: ADME, organism-based; conditions: in vivo, iv
How it was run: (§6)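 Immature female Sprague–Dawley rats (<25 days old) anesthetized with isoflurane/O2. Given 20 µCi tracer by tail vein in 150 µL of 20% ethanol/saline. […] Killed at 30 min, 1 h or 2 h. Blood and organs blotted, weighed and gamma-counted against a standard dilution of the injectate. Reported as %ID/g ± SD, n=5.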

[27] = Biodistribution of [18F]-FEDPN in rat liver after 2 hr when given in tail vein; (n=5); assay type: ADME, organism-based; conditions: in vivo, iv; how it was run: as §6
[28] = Biodistribution of [18F]-FEDPN in rat kidney after 2 hr when given in tail vein; (n=5); assay type: ADME, organism-based; conditions: in vivo, iv; how it was run: as §6
[29] = Biodistribution of [18F]FEDPN in rat ovaries after 30 min when given in tail vein; (n=5); assay type: ADME, organism-based, Female gonad; conditions: in vivo, iv, 0.5 h; how it was run: as §5
[30] = Biodistribution of [18F]-FEDPN in rat spleen after 1 hr block when given in tail vein; (n=5); assay type: ADME, organism-based; conditions: in vivo, iv; how it was run: as §6
[31] = Biodistribution of [18F]FEDPN in beta estrogen receptor knock out mouse liver after 1 h; (n=3); assay type: ADME, organism-based; conditions: in vivo; how it was run: as §4
[32] = Biodistribution of [18F]FEDPN in beta estrogen receptor knock out mouse kidney after 1 h; (n=3); assay type: ADME, organism-based; conditions: in vivo; how it was run: as §4
[33] = Biodistribution of [18F]FEDPN in beta estrogen receptor knock out mouse kidney after 2 h; (n=3); assay type: ADME, organism-based; conditions: in vivo; how it was run: as §4
[34] = Biodistribution of [18F]FEDPN in alpha estrogen receptor knock out mouse uterus after 2 h; (n=3); assay type: ADME, organism-based; conditions: in vivo; how it was run: as §4
[35] = Biodistribution of [18F]FEDPN in beta estrogen receptor knock out mouse ovaries after 1 h; (n=3); assay type: ADME, organism-based, Female gonad; conditions: in vivo; how it was run: as §4
[36] = Biodistribution of [18F]FEDPN in alpha estrogen receptor knock out mouse muscle after 1 h; (n=3); assay type: ADME, organism-based, Muscle tissue; conditions: in vivo; how it was run: as §4
[37] = Biodistribution of [18F]FEDPN in alpha estrogen receptor knock out mouse muscle after 2 h; (n=3); assay type: ADME, organism-based, Muscle tissue; conditions: in vivo; how it was run: as §4
[38] = biological target: Estrogen receptor (Mus musculus) (UniProt O08537+P19785); assay: Ratio of [18F]FEDPN uptake in ovaries of ERbeta KO-mouse (diestrus) and ERalpha KO-mouse (nonestrus) after 30 min
Sequence of Estrogen receptor (Mus musculus) (O08537 whole entry, looked up): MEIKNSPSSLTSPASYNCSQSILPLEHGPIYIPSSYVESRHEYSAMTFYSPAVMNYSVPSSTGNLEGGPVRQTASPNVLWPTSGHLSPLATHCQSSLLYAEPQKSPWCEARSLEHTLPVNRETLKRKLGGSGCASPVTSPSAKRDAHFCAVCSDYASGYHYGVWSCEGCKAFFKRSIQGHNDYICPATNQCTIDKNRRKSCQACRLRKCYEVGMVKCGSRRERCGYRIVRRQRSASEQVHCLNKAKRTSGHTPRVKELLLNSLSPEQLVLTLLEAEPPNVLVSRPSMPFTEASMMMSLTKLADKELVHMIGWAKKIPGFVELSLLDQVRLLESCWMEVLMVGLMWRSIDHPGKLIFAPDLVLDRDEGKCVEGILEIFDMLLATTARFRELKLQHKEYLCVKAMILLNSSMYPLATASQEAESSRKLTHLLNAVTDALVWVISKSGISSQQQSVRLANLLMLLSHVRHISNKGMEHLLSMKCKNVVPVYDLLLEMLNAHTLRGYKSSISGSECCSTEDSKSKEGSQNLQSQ
Sequence of Estrogen receptor (Mus musculus) (P19785 whole entry, looked up): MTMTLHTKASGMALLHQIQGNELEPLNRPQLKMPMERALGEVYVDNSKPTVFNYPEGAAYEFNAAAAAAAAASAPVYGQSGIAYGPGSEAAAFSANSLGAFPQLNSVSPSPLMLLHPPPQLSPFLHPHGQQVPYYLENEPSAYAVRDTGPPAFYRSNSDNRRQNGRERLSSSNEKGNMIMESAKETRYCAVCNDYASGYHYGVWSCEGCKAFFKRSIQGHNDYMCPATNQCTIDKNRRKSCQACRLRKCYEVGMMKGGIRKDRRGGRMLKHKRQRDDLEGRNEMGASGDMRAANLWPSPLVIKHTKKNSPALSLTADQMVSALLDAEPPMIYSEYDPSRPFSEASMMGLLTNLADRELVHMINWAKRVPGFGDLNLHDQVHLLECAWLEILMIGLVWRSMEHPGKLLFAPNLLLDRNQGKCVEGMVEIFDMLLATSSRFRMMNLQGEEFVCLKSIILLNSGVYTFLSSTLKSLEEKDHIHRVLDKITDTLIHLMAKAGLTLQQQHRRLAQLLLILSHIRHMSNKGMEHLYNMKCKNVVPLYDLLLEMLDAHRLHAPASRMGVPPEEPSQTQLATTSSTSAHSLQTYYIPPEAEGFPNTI

Biodistribution [1]: 2.4 %ID/g
Biodistribution [2]: 2.19 %ID/g
Biodistribution [3]: 0.49 %ID/g
Biodistribution [4]: 0.14 %ID/g
Biodistribution [5]: 2.01 %ID/g
Biodistribution [6]: 2.14 %ID/g
Biodistribution [7]: 1.29 %ID/g
Biodistribution [8]: 0.92 %ID/g
Biodistribution [9]: 0.53 %ID/g
Biodistribution [10]: 0.54 %ID/g
Biodistribution [11]: 0.1 %ID/g
Biodistribution [12]: 3.4 %ID/g
Biodistribution [13]: 9.45 %ID/g
SMILES: C[C@]12CC[C@@H]3c4ccc(O)cc4CC[C@H]3[C@@H]1C[C@@H](F)[C@@H]2O [FLUOROESTRADIOL]

Biodistribution [14]: 1.57 %ID/g
Biodistribution [15]: 4.83 %ID/g
Biodistribution [16]: 0.99 %ID/g
Biodistribution [17]: 1.4 %ID/g
Biodistribution [18]: 0.21 %ID/g
Biodistribution [19]: 0.33 %ID/g
Biodistribution [20]: 0.12 %ID/g
Biodistribution [21]: 5.15 %ID/g
Biodistribution [22]: 0.44 %ID/g
Biodistribution [23]: 5.45 %ID/g
Biodistribution [24]: 0.75 %ID/g
Biodistribution [25]: 0.18 %ID/g
Biodistribution [26]: 0.55 %ID/g
Biodistribution [27]: 0.62 %ID/g
Biodistribution [28]: 0.97 %ID/g
Biodistribution [29]: 0.93 %ID/g
Biodistribution [30]: 0.1 %ID/g
Biodistribution [31]: 3.79 %ID/g
Biodistribution [32]: 2.42 %ID/g
Biodistribution [33]: 1.39 %ID/g
Biodistribution [34]: 0.24 %ID/g
Biodistribution [35]: 0.41 %ID/g
Biodistribution [36]: 0.59 %ID/g
Biodistribution [37]: 0.36 %ID/g
Ratio [38]: 1.32
SMILES: N#C[C@H](c1ccc(O)cc1)[C@@H](CCF)c1ccc(O)cc1
